# Measurements reported in ChEMBL document CHEMBL3091303, “1,3-Dialkyl-substituted tetrahydropyrimido[1,2-f]purine-2,4-diones as multiple target drugs for the potential treatment of neurodegenerative diseases” (Bioorg Med Chem, 2013).
# Legend:
# [1] = biological target: T1, MAO-B (amine oxidase [flavin-containing] B) (Homo sapiens, UniProt P27338); assay: Inhibition of human MAO-B at 10 uM relative to control
# T1 sequence (P27338 whole entry): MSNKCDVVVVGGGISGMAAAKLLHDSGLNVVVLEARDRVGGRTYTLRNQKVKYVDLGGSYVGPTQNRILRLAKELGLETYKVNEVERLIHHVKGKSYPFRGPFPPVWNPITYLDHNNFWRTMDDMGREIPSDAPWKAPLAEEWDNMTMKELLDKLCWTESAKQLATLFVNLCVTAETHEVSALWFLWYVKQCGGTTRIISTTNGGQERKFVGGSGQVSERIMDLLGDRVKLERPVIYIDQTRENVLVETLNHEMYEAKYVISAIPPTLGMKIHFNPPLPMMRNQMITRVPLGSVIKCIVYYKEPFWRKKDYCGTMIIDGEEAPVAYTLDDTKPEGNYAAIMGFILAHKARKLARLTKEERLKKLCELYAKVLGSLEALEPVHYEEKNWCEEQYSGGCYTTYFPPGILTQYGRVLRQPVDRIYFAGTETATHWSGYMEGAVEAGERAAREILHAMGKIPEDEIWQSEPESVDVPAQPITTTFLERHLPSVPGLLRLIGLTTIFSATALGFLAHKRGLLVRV
# How it was run: (§1)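 Human MAO-A and MAO-B inhibition, screened first at a test concentration of 10 µM.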
# [2] = biological target: T2, Amine oxidase [flavin-containing] B (Homo sapiens, UniProt P27338); assay: Inhibition of human MAO-B
# T2 sequence (P27338 whole entry): T1 sequence (P27338 whole entry)
# [3] = biological target: T3, Amine oxidase [flavin-containing] A (Homo sapiens, UniProt P21397); assay: Inhibition of human MAO-A; how it was run: as §1
# T3 sequence (P21397 whole entry): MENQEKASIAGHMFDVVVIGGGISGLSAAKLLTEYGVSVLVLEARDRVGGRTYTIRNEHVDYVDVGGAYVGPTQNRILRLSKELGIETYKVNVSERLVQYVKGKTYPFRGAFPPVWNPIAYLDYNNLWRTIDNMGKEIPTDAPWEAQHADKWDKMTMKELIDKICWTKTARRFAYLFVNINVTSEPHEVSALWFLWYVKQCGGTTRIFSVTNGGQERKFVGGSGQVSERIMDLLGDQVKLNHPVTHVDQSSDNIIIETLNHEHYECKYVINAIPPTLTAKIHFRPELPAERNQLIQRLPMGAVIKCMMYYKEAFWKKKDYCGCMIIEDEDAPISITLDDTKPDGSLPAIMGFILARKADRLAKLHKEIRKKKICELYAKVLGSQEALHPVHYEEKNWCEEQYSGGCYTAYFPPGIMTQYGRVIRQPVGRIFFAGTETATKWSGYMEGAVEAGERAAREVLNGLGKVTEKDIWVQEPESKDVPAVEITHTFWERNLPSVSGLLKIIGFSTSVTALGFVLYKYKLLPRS
# [4] = biological target: T4, MAO-A (amine oxidase [flavin-containing] A) (Homo sapiens, UniProt P21397); assay: Inhibition of human MAO-A at 10 uM relative to control; how it was run: as §1
# T4 sequence (P21397 whole entry): T3 sequence (P21397 whole entry)
# [5] = biological target: T5, Adenosine receptor A3 (Homo sapiens) (UniProt P0DMS8); assay: Displacement of [3H]PSB-11 from human adenosine A3 receptor expressed in CHO cells relative to control; format: cell-based; set-up: concentration or dose not given beside the values; settings: concentration not given here
# T5 sequence (whole entry): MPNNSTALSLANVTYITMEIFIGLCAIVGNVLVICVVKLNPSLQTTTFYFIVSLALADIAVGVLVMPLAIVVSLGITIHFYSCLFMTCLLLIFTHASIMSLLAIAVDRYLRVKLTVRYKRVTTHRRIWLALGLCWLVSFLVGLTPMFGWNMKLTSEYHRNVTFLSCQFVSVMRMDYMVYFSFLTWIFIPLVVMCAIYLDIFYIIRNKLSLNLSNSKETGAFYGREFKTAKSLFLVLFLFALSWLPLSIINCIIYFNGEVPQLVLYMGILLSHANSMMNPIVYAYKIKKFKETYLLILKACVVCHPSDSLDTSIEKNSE
# [6] = biological target: T6, Adenosine receptor A3 (Homo sapiens, UniProt P0DMS8); assay: Displacement of [3H]PSB-11 from human adenosine A3 receptor expressed in CHO cells; format: cell-based
# T6 sequence (P0DMS8 whole entry): T5 sequence (whole entry)
# [7] = biological target: T7, Adenosine receptor A2b (Homo sapiens) (UniProt P29275); assay: Displacement of [3H]PSB-603 from human adenosine A2B receptor relative to control; set-up: concentration or dose not given beside the values; settings: concentration not given here
# T7 sequence (whole entry): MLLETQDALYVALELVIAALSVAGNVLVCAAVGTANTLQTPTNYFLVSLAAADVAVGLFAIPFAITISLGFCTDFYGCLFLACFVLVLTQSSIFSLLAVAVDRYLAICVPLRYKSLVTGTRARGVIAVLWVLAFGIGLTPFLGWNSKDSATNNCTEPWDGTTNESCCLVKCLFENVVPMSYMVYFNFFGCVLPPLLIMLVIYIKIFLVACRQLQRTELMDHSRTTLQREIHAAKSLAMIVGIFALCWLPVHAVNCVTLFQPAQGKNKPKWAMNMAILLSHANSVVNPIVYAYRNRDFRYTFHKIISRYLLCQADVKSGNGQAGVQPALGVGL
# [8] = biological target: Adenosine receptor A2a (Rattus norvegicus) (UniProt P30543); assay: Displacement of [3H]MSX-2 from adenosine A2A receptor in rat brain striatum relative to control; format: tissue-based; set-up: concentration or dose not given beside the values; settings: concentration not given here
# How it was run: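 Radioligand binding to rat A2A receptors in rat brain striatal membrane preparations, reported as % inhibition of radioligand binding at the indicated concentration.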
# [9] = biological target: Adenosine receptor A2a (Rattus norvegicus, UniProt P30543); assay: Displacement of [3H]MSX-2 from adenosine A2A receptor in rat brain striatum; format: tissue-based
# [10] = biological target: T8, Adenosine receptor A2b (Homo sapiens, UniProt P29275); assay: Displacement of [3H]PSB-603 from human adenosine A2B receptor
# T8 sequence (P29275 whole entry): T7 sequence (whole entry)
# [11] = biological target: T9, Adenosine receptor A1 (Rattus norvegicus, UniProt P25099); assay: Displacement of [3H]CCPA from adenosine A1 receptor in rat brain cortex; format: tissue-based
# T9 sequence (P25099 whole entry): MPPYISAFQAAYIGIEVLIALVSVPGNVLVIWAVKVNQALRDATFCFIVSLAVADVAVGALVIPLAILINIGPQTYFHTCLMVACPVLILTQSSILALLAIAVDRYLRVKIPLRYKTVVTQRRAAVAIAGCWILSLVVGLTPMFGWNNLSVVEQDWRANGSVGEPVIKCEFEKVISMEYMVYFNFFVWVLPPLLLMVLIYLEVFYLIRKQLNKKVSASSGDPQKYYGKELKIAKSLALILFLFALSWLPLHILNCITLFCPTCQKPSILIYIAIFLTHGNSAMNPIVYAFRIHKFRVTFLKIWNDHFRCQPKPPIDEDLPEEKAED
# How it was run: (§2)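 Radioligand binding to rat A1 receptors in rat brain cortical membrane preparations. Values are given as Ki, or as % inhibition of radioligand binding at the indicated concentration.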
# [12] = biological target: T10, Adenosine receptor A1 (Rattus norvegicus) (UniProt P25099); assay: Displacement of [3H]CCPA from adenosine A1 receptor in rat brain cortex relative to control; format: tissue-based; set-up: concentration or dose not given beside the values; settings: concentration not given here; how it was run: as §2
# T10 sequence (whole entry): T9 sequence (P25099 whole entry)
# [13] = biological target: T11, Adenosine receptor A1 (Homo sapiens, UniProt P30542); assay: Displacement of [3H]CCPA from human adenosine A1 receptor expressed in CHO cells; format: cell-based
# T11 sequence (P30542 whole entry): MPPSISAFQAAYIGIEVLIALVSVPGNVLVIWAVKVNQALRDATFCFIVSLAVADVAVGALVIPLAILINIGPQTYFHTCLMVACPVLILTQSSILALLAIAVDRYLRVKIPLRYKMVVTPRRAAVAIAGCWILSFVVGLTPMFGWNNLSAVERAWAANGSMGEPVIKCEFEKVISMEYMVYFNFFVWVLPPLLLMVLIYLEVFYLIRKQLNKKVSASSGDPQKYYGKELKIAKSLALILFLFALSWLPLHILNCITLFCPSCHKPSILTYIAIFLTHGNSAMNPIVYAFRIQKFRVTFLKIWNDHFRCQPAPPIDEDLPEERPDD
# How it was run: (§3)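 Radioligand binding to human receptors recombinantly expressed in Chinese hamster ovary (CHO) cells. Results are Ki, or % inhibition of radioligand binding at the indicated concentration.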
# [14] = biological target: T12, Adenosine receptor A1 (Homo sapiens) (UniProt P30542); assay: Displacement of [3H]CCPA from human adenosine A1 receptor expressed in CHO cells relative to control; format: cell-based; settings: concentration not given here; how it was run: as §3
# T12 sequence (whole entry): T11 sequence (P30542 whole entry)
# [15] = biological target: Adenosine receptor A2a (Homo sapiens, UniProt P29274); assay: Displacement of [3H]MSX-2 from human adenosine A2A receptor expressed in CHO cells; format: cell-based; how it was run: as §3
# Chain of Adenosine receptor A2a (Homo sapiens, UniProt P29274) (P29274 whole entry): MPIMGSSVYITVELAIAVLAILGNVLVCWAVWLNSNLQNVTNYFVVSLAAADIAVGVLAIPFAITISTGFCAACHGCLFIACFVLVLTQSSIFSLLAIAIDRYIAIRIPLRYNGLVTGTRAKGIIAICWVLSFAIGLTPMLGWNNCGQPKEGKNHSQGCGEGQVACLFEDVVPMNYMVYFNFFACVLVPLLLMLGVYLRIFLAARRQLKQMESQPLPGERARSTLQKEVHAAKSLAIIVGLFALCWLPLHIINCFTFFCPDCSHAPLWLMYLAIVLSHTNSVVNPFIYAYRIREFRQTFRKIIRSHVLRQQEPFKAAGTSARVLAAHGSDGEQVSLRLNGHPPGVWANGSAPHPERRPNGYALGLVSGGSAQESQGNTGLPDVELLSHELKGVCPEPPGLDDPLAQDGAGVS
# Chain of Adenosine receptor A2a (Rattus norvegicus) (P30543 whole entry): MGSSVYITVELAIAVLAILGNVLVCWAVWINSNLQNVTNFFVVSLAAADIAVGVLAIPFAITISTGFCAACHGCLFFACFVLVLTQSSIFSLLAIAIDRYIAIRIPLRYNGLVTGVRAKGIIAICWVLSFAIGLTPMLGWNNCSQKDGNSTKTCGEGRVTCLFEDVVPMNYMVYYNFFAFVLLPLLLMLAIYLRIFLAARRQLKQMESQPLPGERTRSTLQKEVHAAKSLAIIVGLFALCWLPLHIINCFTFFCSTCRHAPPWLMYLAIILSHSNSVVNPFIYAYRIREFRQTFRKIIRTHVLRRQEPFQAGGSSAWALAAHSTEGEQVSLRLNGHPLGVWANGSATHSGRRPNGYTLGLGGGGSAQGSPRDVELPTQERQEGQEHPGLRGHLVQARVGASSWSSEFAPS
# Chain of Adenosine receptor A2a (Rattus norvegicus, UniProt P30543) (P30543 whole entry): as above
SMILES,inhibition at 10 µM [1],IC50 [2],IC50 [3],inhibition at 10 µM [4],inhibition [5],Ki [6],inhibition [7],inhibition [8],Ki [9],Ki [10],Ki [11],inhibition [12],Ki [13],inhibition [14],Ki [15]
Cn1c(=O)c2c(nc3n2CCCN3CC(=O)N2CCN(c3ccc(Cl)cc3)CC2)n(C)c1=O,60%,2.2 µM,> 10 µM,13%,24%,> 1 µM,-7%,39%,> 10 µM,> 1 µM,> 1.5 µM,0%,–,–,–
Cn1c(=O)c2c(nc3n2CCCN3Cc2ccc(Cl)cc2)n(C)c1=O,–,0.218 µM,> 10 µM,14%,36%,> 10 µM,1%,–,7.23 µM,> 1 µM,> 25 µM,27%,> 10 µM,29%,–
CCCn1c(=O)c2c(nc3n2CCCN3CC(=O)N2CCN(c3ccc(Cl)cc3)CC2)n(CCC)c1=O,52%,10 µM,> 10 µM,-2%,–,0.762 µM,7%,36%,> 10 µM,> 1 µM,> 1.5 µM,19%,–,–,–
Cn1c(=O)c2c(nc3n2CCCN3CC(=O)N2CCN(Cc3ccc(C(F)(F)F)cc3)CC2)n(C)c1=O,–,3.48 µM,> 10 µM,6%,36%,> 10 µM,2%,27%,> 10 µM,> 1 µM,> 1.5 µM,2%,–,–,–
Cn1c(=O)c2c(nc3n2CCCN3c2ccc(Cl)cc2)n(C)c1=O,6%,10 µM,> 10 µM,6%,15%,> 10 µM,10%,–,1.21 µM,> 1 µM,≥ 25 µM,47%,10 µM,30%,–
Cn1c(=O)c2c(nc3n2CCCN3CC(=O)N2CCN(c3ccccc3)CC2)n(C)c1=O,40%,10 µM,> 10 µM,1%,32%,> 10 µM,–,40%,> 10 µM,> 1 µM,> 1.5 µM,3%,–,–,–
CCCn1c(=O)c2c(nc3n2CCCN3CCC(=O)N2CCN(c3ccccc3)CC2)n(CCC)c1=O,30%,> 10 µM,–,–,21%,> 1 µM,-5%,14%,> 10 µM,> 1 µM,> 1.5 µM,5%,–,–,–
Cn1c(=O)c2c(nc3n2CCCN3Cc2cccc(Cl)c2)n(C)c1=O,–,0.344 µM,> 10 µM,2%,–,15.2 µM,10%,–,0.802 µM,> 1 µM,0.432 µM,–,> 10 µM,21%,2.03 µM
CCCn1c(=O)c2c(nc3n2CCCN3CCC(=O)N2CCN(Cc3ccc(Cl)cc3)CC2)n(CCC)c1=O,–,3.6 µM,> 10 µM,1%,23%,> 1 µM,-4%,40%,> 10 µM,> 1 µM,> 1.5 µM,8%,–,–,–
